# Screening results: PubChem, Broad Institute
# Statin myotox sup = suppressors of simvastatin-induced myotoxicity in C2C12 myotubes. ATP luminescence, 48 h; scaled: DMSO 0, geranylgeraniol control 100. rescue of ATP level, % at 7.49 µM. hit rate 0.78% among 330,000;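 active = mean ATP rescue above about 67%, or every replicate alone reaching that limit, limit read from the data, passing the limit was not always enough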;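 also: myotubes were challenged with 10 µM simvastatin during compound exposure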
# DENV2 CPE = DENV2-induced cell death inhibition | hit rate 1.7% among 350,000 | AID 651640 | CPE inhibition, % at 9.99 µM | DENV2-infected cells, cytopathic effect rescue, plate reader; in the data active = CPE inhibition above about 20%, passing the limit was not always enough; tested in BHK-21 cells;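 also: 0% = median of neutral control wells and 100% = median of positive control wells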
# E-selectin induc = induces E-selectin expression in human endothelial cells; P16581; HUVEC E-selectin immunofluorescence imaging; normalized: neutral wells 0, TNF-alpha wells 100; activation, % at 7.58 µM; hit rate 0.37% among 260,000;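 active = mean E-selectin-positive cell signal at least 10% of the positive control, reached in at least 60% of replicates, without over 20% cell loss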
# Target sequence (P16581 whole entry, looked up): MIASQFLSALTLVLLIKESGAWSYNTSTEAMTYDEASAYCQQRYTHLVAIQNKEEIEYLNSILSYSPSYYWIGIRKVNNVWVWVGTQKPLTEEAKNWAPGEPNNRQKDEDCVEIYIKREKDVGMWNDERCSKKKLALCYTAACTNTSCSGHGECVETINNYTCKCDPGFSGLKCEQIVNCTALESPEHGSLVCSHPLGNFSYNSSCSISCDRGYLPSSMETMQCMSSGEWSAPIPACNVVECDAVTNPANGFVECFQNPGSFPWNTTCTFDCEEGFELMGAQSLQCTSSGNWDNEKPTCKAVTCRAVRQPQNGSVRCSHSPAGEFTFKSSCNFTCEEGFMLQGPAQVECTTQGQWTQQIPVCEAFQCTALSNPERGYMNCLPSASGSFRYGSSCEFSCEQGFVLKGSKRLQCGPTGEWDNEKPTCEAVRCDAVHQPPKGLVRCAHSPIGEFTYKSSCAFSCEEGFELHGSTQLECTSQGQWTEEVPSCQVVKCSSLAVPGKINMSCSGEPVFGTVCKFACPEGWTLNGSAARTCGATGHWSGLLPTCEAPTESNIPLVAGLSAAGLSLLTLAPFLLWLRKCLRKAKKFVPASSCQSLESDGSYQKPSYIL
#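 Test system: HUVEC; input: 3,000 HUVEC/well; measured by: immunofluorescence imaging; read-out: % PE-positive cells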
# Active calls of the source: *; / = no result shown. This is a sample that favours compounds with a hit; in the whole collection about 2.2% have one here.
SMILES,Statin myotox sup,DENV2 CPE,E-selectin induc
COCC(=O)N1[C@@H]2c3ccc(C4=CCCCC4)c(=O)n3C[C@@H]2[C@@H](CO)[C@@H]1C(=O)N1CCN(C)CC1,1,-2,0
CCCCCCCCN1C(=O)[C@H](CC(=O)NCc2cccc(C(F)(F)F)c2)C[C@@]2(C(=O)OC)CC(C)(C)CC=C12,/,44*,1
O=C(NCc1ccc(F)cc1)c1cc(C2CCCCN2C(=O)CCCc2ccccc2)on1 (centres undefined),2,9,83*
C[C@H]1CN([C@@H](C)CO)C(=O)c2cc(-c3cccc(F)c3)cnc2O[C@@H]1CN(C)C(=O)Nc1cc(F)ccc1F,6,13,-1
COc1ccc(N2C(=O)[C@@H]3[C@H](C2=O)[C@H](C(C)=O)N2c4ccccc4C=C[C@@H]32)cc1,9,-1,/
O=C(c1ccccc1)N1CC2(C1)[C@@H](c1ccccc1)[C@@H](CO)N2CC1CC1,/,21*,0
Cc1ccc(S(=O)(=O)N(C)C[C@H]2Oc3c(NC(=O)C4CCCCC4)cccc3C(=O)N([C@@H](C)CO)C[C@@H]2C)cc1,21,-5,/
CC(C)NC(=O)N1Cc2cc(C(=O)NC3CCCC3)nc(-c3cccc(-c4cccnc4)c3)c2[C@H]1CCO,/,6,3
C[C@@H]1CN([C@@H](C)CO)C(=O)Cc2cc(NC(=O)CCCCCC(=O)Nc3ccccc3N)ccc2O[C@@H]1CN(C)Cc1ccccc1,42,2,0
NCCCCCNC(=O)[C@@H]1C[C@@H]2C(=O)N[C@@H](Cc3ccccc3)C(=O)N2[C@@H]1c1cccc(OCCO)c1,/,1,/
CCOC(=O)CN1C(=O)S/C(=C/c2ccc(OC)c([N+](=O)[O-])c2)C1=O,113*,-6,/
COc1ccc(CN(C)C[C@@H]2Oc3ccc(NS(=O)(=O)c4ccc(OC)cc4)cc3C(=O)N([C@@H](C)CO)C[C@@H]2C)cc1,12,-6,0
COc1ccccc1CNC(=O)C[C@@H]1C[C@H]2c3cc(NC(=O)C4CCOCC4)ccc3O[C@H]2[C@@H](CO)O1,3,4,0
C[C@@H]1CN([C@@H](C)CO)S(=O)(=O)c2ccc(C#CC3(O)CCCC3)cc2O[C@@H]1CN(C)C,-1,-6,0
Cc1ccc(N2N=C(C(=O)O)CCC2=O)cc1Cl,124*,-2,0
COCCOC(=O)N1C(=O)[C@@]2(c3cc(C#CCC(C(=O)OC)C(=O)OC)ccc31)[C@H](c1ccccc1OCCO)N1[C@H](c3ccccc3)[C@H](c3ccccc3)OC(=O)[C@H]1[C@@H]2C(=O)NC[C@H](O)c1ccccc1,/,30*,/
COc1ccc(CN2CC(C(=O)NCCCN3CCCCCC3)CC2=O)cc1 (centres undefined),-15,/,/
Cc1ccc(O)c(C2=NNC(c3ccc(Cl)cc3)C2)c1 (centres undefined),/,-8,0
C[C@H]1CN([C@@H](C)CO)C(=O)c2cccc(NC(=O)Nc3ccc(F)cc3)c2O[C@@H]1CN(C)C(=O)Nc1ccc(C(F)(F)F)cc1,-92,57*,-15
CNC[C@@H]1Oc2c(NS(=O)(=O)c3ccc(Cl)cc3)cccc2C(=O)N([C@H](C)CO)C[C@H]1C,-3,-6,0
COc1ccc(S(=O)(=O)Nc2ccc3c(c2)C(=O)N([C@@H](C)CO)C[C@@H](C)[C@@H](CN(C)C(=O)Nc2ccccc2)OCCCC[C@@H](C)O3)cc1,/,-3,3
O=C(c1cccc(F)c1)N1CCCCN2[C@H](CO)[C@H](c3ccc(-c4ccccc4)cc3)[C@H]2C1,/,41*,0
Cc1ccccc1S(=O)(=O)N1CC(=O)N2[C@H](C1)[C@@H](c1ccc(C#CCN(C)C)cc1)[C@@H]2CO,/,3,1
CN1c2ccc(Cl)cc2C(=O)NC1c1ccc([N+](=O)[O-])s1 (centres undefined),-6,45*,/
Cc1cccc(C(=O)O)c1O,5,67*,/
SMILES,Statin myotox sup,DENV2 CPE,E-selectin induc
CCC(=O)N1CC[C@@H]2[C@H]1c1cc(C#Cc3ccc(F)cc3)ccc1N[C@@H]2CO,18,-9,1
CCn1c2ccccc2c2cc(NC(=O)CSc3nnnn3-c3ccccc3)ccc21,-30,/,/
COc1ccccc1CN(C)C[C@@H]1OCc2ccccc2-c2c(n(C)c3ccccc23)C(=O)N([C@@H](C)CO)C[C@H]1C,/,-3,5
CC(=O)NCCCC[C@@H]1NC(=O)[C@@H]2C[C@H](C(=O)O)[C@H](c3ccc(O)cc3)N2C1=O,/,5,/
O=C(NCC(=O)N(c1ccc2c(c1)OCO2)C(C(=O)NC1CCCC1)c1ccncc1)c1ccco1 (centres undefined),66*,/,/
COc1ccc(NC(=O)N(C)C[C@@H]2Oc3ccc(NC(=O)Nc4ccc5c(c4)OCO5)cc3C(=O)N([C@@H](C)CO)C[C@H]2C)cc1,-74,8,0
O=C(C[C@@H]1C=C[C@@H](NC(=O)c2cccnc2)[C@H](CO)O1)NCc1ccc(Cl)c(Cl)c1,11,2,0
CCS(=O)(=O)Nc1ccc2c(c1)C(=O)N(C)[C@@H]1CC[C@@H](CC(=O)OC)O[C@H]1CO2,-15,-1,0
C[C@@H]1CN([C@@H](C)CO)C(=O)c2cc(NS(=O)(=O)c3ccc(F)cc3)ccc2O[C@@H](C)CCCCO[C@@H]1CN(C)C(=O)Nc1ccc(F)cc1,/,-12,0
Cc1noc(C)c1S(=O)(=O)Nc1ccc2c(c1)C(=O)N([C@H](C)CO)C[C@H](C)[C@@H](CN(C)Cc1ccncc1)O2,/,4,5
COCC(=O)N1CC[C@H]2[C@H](CO)Nc3ccc(C#Cc4ccc(OC)cc4)cc3[C@H]21,/,29*,1
COc1cc(OC)cc(C(=O)NCc2ccc3c(c2)OCO3)c1,3,29*,/
CC(=O)NCCCC[C@@H]1NC(=O)[C@@H]2C[C@H](C(=O)NCc3ccc(F)cc3)[C@H](c3ccc(O)cc3)N2C1=O,/,20*,/
Cc1cc(C)cc(NC(=O)Cn2nnc(C(=O)NCc3ccc(F)cc3)c2N)c1,120*,4,/
O=C(/C=C/c1ccccc1Cl)NCCc1ccccc1,-49,-4,/
CCC(=O)Nc1ccc2c(c1)C(=O)N(C)[C@@H]1CC[C@H](CC(=O)NCCc3ccccc3)O[C@H]1CO2,-2,6,0
C[C@H](CO)N1C[C@H](C)[C@H](CN(C)S(C)(=O)=O)Oc2ccc(NS(=O)(=O)c3ccc(F)cc3)cc2CC1=O,50,-1,0
C[C@@H]1CCCCO[C@@H](CN(C)C(=O)Nc2ccc(F)cc2)[C@@H](C)CN([C@H](C)CO)C(=O)c2cc(NC(=O)c3ccncc3)ccc2O1,/,9,0
CCOC(=O)N1CCC(NS(=O)(=O)c2ccc3c(c2)CCN3C(C)=O)CC1,24,/,/
C[C@H]1CN([C@@H](C)CO)C(=O)c2cc(NC(=O)Nc3ccccc3)ccc2O[C@H]1CN(C)S(=O)(=O)c1ccc(F)cc1,-24,5,0
CCN(CC)CCOc1c(C)cccc1Cl,1,2,/
CC(C)NC(=O)Nc1ccc2c(c1)C(=O)N([C@@H](C)CO)C[C@H](C)[C@H](CN(C)Cc1ccccc1)O2,77*,-8,0
